Values after ≈ are worked out from the molar mass of the structure shown. Values joined by “and” are separate entries in the source; they are usually repeats but may differ in a detail not shown here. Identical values can stand only once. Like-named read-outs stand apart in the source and are kept apart here.
Key:
[1] = Adsorption of bisphenols onto PVC microplastics; type: physicochemical; conditions: 1.5 g PVC microplastics in 1 L, 48 h, room temperature
Summary of the method: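 Each bisphenol was dissolved in ethanol, then diluted in a 1 L glass bottle to initial concentrations of 0 to 1.0 mg L-1. PVC microplastics were added, and bottles were shaken at 200 rpm until adsorption equilibrium. Supernatants were filtered through a glass microfiber filter before bisphenol quantification. Run in triplicate.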

[2] = water, ref Wu et al.^3; cited from earlier work
[3] = Desorption kinetics of bisphenols from bisphenol-attached PVC microplastics; type: physicochemical
Summary of the method: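 Bisphenol-loaded PVC from the adsorption step was placed in water or simulated intestinal fluid (NaCl 0.12 M, Na2CO3 0.02 M, sodium taurocholate 15.5 mM) in sealed 1 L glass bottles. Bottles were agitated rotationally at 200 rpm in an oil bath. Bisphenol was measured in filtered supernatant at intervals from 0 to 75 h. Run in triplicate.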

[4] = tested on: grass carp hepatocyte cell line, L8824; experiment: cells; type: cell-based; conditions: for Cytotoxicity (proliferation reduction), L8824: high concentration (2 mg L^−1)
[5] = tested on: human breast adenocarcinoma cells, MCF-7; experiment: cells; type: cell-based; conditions: for Cytotoxicity (proliferation reduction), MCF-7: high concentration (2 mg L^−1)
[6] = Desorption isotherms; type: physicochemical
[7] = Physicochemical properties of the five bisphenols; conditions: calculated from log Kow and pKa
[8] = type: physicochemical; conditions: high concentration (2 mg L^−1)
[9] = Hepatocyte, 72 h, read-out: IC50 to L8824, 72 h exposure, 291 K, MTT
[10] = calculated for concentration desorbed in warm-I
[11] = calculated for concentration desorbed in water
[12] = read-out: IC50 to L8824, 72 h exposure, 291 K, MTT
[13] = Homo sapiens, MCF7, 72 h, read-out: IC50 to MCF-7, 72 h exposure, 311 K, MTT
[14] = read-out: IC50 to MCF-7, 72 h exposure, 311 K, MTT

SMILES	amount of bisphenol adsorbed on the PVC [1] [mg/g]	kFa, Freundlich constant for adsorption [2] [mg^−1/n·L^−1/n·g^−1]	n, surface heterogeneity constant (adsorption) [2]	Fslow, slow fraction ([3]; cold-I, pH 7.5, 291 K)	krap, rapid desorption rate constant ([3]; cold-I, pH 7.5, 291 K)	kslow, slow desorption rate constant ([3]; cold-I, pH 7.5, 291 K)	kvs, very slow desorption rate constant ([3]; cold-I, pH 7.5, 291 K)	Fslow, slow fraction ([3]; warm-I, pH 6.5, 311 K)	Fvs, very slow fraction ([3]; warm-I, pH 6.5, 311 K)	krap, rapid desorption rate constant ([3]; warm-I, pH 6.5, 311 K)	kslow, slow desorption rate constant ([3]; warm-I, pH 6.5, 311 K)	kvs, very slow desorption rate constant ([3]; warm-I, pH 6.5, 311 K)	Fslow, slow fraction ([3]; water, pH 7.0, 291 K)	Fvs, very slow fraction ([3]; water, pH 7.0, 291 K)	krap, rapid desorption rate constant ([3]; water, pH 7.0, 291 K)	kslow, slow desorption rate constant ([3]; water, pH 7.0, 291 K)	kvs, very slow desorption rate constant ([3]; water, pH 7.0, 291 K)	kFd, Freundlich constant for desorption ([6]; warm-I (Table 2)) [mg^−1/n·L^−1/n·g^−1]	n, surface heterogeneity constant (desorption) ([6]; warm-I (Table 2))	kFd, Freundlich constant for desorption ([6]; water (Table 2)) [mg^−1/n·L^−1/n·g^−1]	also measured
CCC(C)(c1ccc(O)cc1)c1ccc(O)cc1 [BPB, bisphenol B]	0.23	1.182	1.16	0.456±0.005	0.864±0.209 10^-2 h^-1	10.80±0.737 10^-4 h^-1	7.718±0.488 10^-5 h^-1	0.308±0.003	0.010±0.001	2.479±0.452 10^-2 h^-1	18.90±2.818 10^-4 h^-1	<0.01 10^-5 h^-1	0.293±0.006	0.046±0.002	0.777±0.285 10^-2 h^-1	6.751±0.274 10^-4 h^-1	6.992±0.534 10^-5 h^-1	0.428	1.179	1.542	Fvs, very slow fraction ([3]; cold-I, pH 7.5, 291 K): 0.059±0.001; IC50 [4, 9]: 2.34 ± 0.23 µg/mL; Cytotoxicity (proliferation reduction), L8824 [4, 10]: 36.95%; Cytotoxicity (proliferation reduction), L8824 [4, 11]: 26.25%; IC50 [4, 12]: 9.67 ± 0.92 µM; IC50 [5, 13]: 21.6 µM and 5.25 µg/mL; Cytotoxicity (proliferation reduction), MCF-7 [5, 10]: 29.53%; Cytotoxicity (proliferation reduction), MCF-7 [5, 11]: 18.79%; HI, hysteresis index ([6]; warm-I): <0; HI, hysteresis index ([6]; water): 0.304; n, surface heterogeneity constant (desorption) ([6]; water (Table 2)): 1.237
Oc1ccc(C(c2ccc(O)cc2)(C(F)(F)F)C(F)(F)F)cc1 [BPAF, bisphenol AF]	0.24	1.458	1.14	0.409±0.002	1.007±0.318 10^-2 h^-1	9.957±0.755 10^-4 h^-1	<0.01 10^-5 h^-1	0.315±0.007	<0.001	2.609±0.521 10^-2 h^-1	13.80±2.684 10^-4 h^-1	<0.01 10^-5 h^-1	0.272±0.010	0.068±0.002	0.794±0.230 10^-2 h^-1	5.983±0.498 10^-4 h^-1	6.314±0.606 10^-5 h^-1	0.465	1.154	1.933	Fvs, very slow fraction ([3]; cold-I, pH 7.5, 291 K): 0.003±0.001; IC50 [4, 9]: 1.15 ± 0.18 µg/mL; Cytotoxicity (proliferation reduction), L8824 [4, 10]: 46.31%; Cytotoxicity (proliferation reduction), L8824 [4, 11]: 32.70%; IC50 [5, 13]: 2.65 ± 1.34 µg/mL; Cytotoxicity (proliferation reduction), MCF-7 [5, 10]: 36.87%; Cytotoxicity (proliferation reduction), MCF-7 [5, 11]: 24.19%; IC50 [5, 14]: 7.87 ± 3.98 µM; HI, hysteresis index ([6]; warm-I): <0; HI, hysteresis index ([6]; water): 0.326; n, surface heterogeneity constant (desorption) ([6]; water (Table 2)): 1.155
CC(C)(c1ccc(O)cc1)c1ccc(O)cc1 [BPA, bisphenol A]	0.19	0.801	1.21	0.395±0.003	0.809±0.302 10^-2 h^-1	10.90±0.407 10^-4 h^-1	9.442±0.716 10^-5 h^-1	0.303±0.046	0.019±0.003	2.163±0.456 10^-2 h^-1	11.40±0.898 10^-4 h^-1	9.069±0.647 10^-5 h^-1	0.284±0.004	0.076±0.004	0.746±0.206 10^-2 h^-1	5.979±0.555 10^-4 h^-1	6.997±0.788 10^-5 h^-1	0.398	1.218	1.033	log Dow [7]: 3.32; Fvs, very slow fraction ([3]; cold-I, pH 7.5, 291 K): 0.043±0.005; IC50 ([4]; Hepatocyte, 72 h, read-out: IC50 to L8824): 16.2 µM and 3.7 µg/mL; Cytotoxicity (proliferation reduction), L8824 [4, 10]: 29.75%; Cytotoxicity (proliferation reduction), L8824 [4, 11]: 20.08%; IC50 ([5]; Homo sapiens, MCF7, 72 h, read-out: IC50 to MCF-7): 36.9 µM and 8.42 µg/mL; Cytotoxicity (proliferation reduction), MCF-7 [5, 10]: 21.75%; Cytotoxicity (proliferation reduction), MCF-7 [5, 11]: 12.36%; HI, hysteresis index ([6]; warm-I): <0; HI, hysteresis index ([6]; water): 0.289; n, surface heterogeneity constant (desorption) ([6]; water (Table 2)): 1.512
Oc1ccc(Cc2ccc(O)cc2)cc1 [BPF, bisphenol F]	0.16	0.575	1.13	0.335±0.002	0.662±0.241 10^-2 h^-1	6.906±0.579 10^-4 h^-1	2.367±0.112 10^-5 h^-1	0.308±0.003	0.005±0.001	1.744±0.373 10^-2 h^-1	9.877±1.415 10^-4 h^-1	5.778±0.325 10^-5 h^-1	0.371±0.004	0.051±0.002	0.619±0.179 10^-2 h^-1	6.659±0.441 10^-4 h^-1	<0.01 10^-5 h^-1	0.388	1.186	0.720	log Dow [7]: 2.80; IC50 to L8824 ([4]; 72 h exposure, 291 K, MTT): 2.26 ± 0.43 µg/mL (≈ 11.3 µM); Cytotoxicity (proliferation reduction), L8824 [4, 10]: 33.24%; Cytotoxicity (proliferation reduction), L8824 [4, 11]: 27.15%; IC50 [4, 12]: 11.3 ± 2.12 µM; IC50 to MCF-7 ([5]; 72 h exposure, 311 K, MTT): 6.39 ± 0.34 µg/mL (≈ 31.9 µM); Cytotoxicity (proliferation reduction), MCF-7 [5, 10]: 26.54%; Cytotoxicity (proliferation reduction), MCF-7 [5, 11]: 20.83%; IC50 [5, 14]: 31.9 ± 1.69 µM; desorbed concentration, Warm-I [8]: 0.59 mg/L; HI, hysteresis index ([6]; warm-I): <0; HI, hysteresis index ([6]; water): 0.252; n, surface heterogeneity constant (desorption) ([6]; water (Table 2)): 1.594
O=S(=O)(c1ccc(O)cc1)c1ccc(O)cc1 [BPS, bisphenol S]	0.15	0.503	1.15	0.383±0.001	0.587±0.228 10^-2 h^-1	7.612±0.336 10^-4 h^-1	12.03±0.685 10^-5 h^-1	0.325±0.005	<0.001	1.497±0.391 10^-2 h^-1	10.00±1.191 10^-4 h^-1	11.338±0.322 10^-5 h^-1	0.410±0.007	0.028±0.002	0.580±0.174 10^-2 h^-1	6.789±0.198 10^-4 h^-1	<0.01 10^-5 h^-1	0.341	1.207	0.602	Fvs, very slow fraction ([3]; cold-I, pH 7.5, 291 K): 0.085±0.002; IC50 to L8824 ([4]; 72 h exposure, 291 K, MTT): 8.98 ± 1.51 µg/mL (≈ 35.9 µM); IC50 [4, 12]: 35.9 ± 6.01 µM; IC50 to MCF-7 ([5]; 72 h exposure, 311 K, MTT): 14.50 ± 1.95 µg/mL (≈ 57.9 µM); IC50 [5, 14]: 57.9 ± 7.76 µM

Source: publication PMC9488007 (Environmental Science and Ecotechnology, 2020)
